SMILES strings stand for the structures.

In data set [1] the target is T1, Amine oxidase [flavin-containing] B (Homo sapiens, UniProt P27338).
T1 sequence (P27338 whole entry): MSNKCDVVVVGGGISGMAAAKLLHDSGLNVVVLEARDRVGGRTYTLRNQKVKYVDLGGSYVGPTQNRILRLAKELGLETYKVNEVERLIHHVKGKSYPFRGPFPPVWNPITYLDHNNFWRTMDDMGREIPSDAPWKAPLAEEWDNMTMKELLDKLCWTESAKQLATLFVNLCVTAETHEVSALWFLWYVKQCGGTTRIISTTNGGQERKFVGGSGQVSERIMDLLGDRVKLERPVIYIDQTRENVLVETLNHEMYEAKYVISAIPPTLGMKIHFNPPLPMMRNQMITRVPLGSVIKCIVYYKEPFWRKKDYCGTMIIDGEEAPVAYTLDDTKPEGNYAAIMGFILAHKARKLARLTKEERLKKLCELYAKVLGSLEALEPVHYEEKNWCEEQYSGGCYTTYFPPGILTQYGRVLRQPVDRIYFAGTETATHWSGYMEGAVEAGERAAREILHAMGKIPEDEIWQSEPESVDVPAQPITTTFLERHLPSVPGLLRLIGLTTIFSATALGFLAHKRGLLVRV
Description: Reversible inhibition of human recombinant MAO-B expressed in insect cells microsomes assessed as enzyme residual activity preincubated at concentration of 4 times IC50 with enzyme for 15 mins followed by dialysis of enzyme-inhibitor mixture for 24 hrs followed by twofold dilution and incubation at concentration of 2 times IC50 with enzyme for 20 mins using kynuramine as substrate by fluorescence ….

In data set [2] the target is T1, Amine oxidase [flavin-containing] B. Kind of data set: Inhibition of human recombinant MAO-B expressed in insect cells microsomes assessed as enzyme residual activity preincubated at concentration of 4 times IC50 with enzyme for 24 hrs followed by twofold dilution and incubation at concentration of 2 times IC50 with enzyme for 20 mins using kynuramine as substrate by fluorescence spectrophotometry (reference value: 100%).

The target of data set [3] is T2, Amine oxidase [flavin-containing] A (Homo sapiens, UniProt P21397).
T2 sequence (P21397 whole entry): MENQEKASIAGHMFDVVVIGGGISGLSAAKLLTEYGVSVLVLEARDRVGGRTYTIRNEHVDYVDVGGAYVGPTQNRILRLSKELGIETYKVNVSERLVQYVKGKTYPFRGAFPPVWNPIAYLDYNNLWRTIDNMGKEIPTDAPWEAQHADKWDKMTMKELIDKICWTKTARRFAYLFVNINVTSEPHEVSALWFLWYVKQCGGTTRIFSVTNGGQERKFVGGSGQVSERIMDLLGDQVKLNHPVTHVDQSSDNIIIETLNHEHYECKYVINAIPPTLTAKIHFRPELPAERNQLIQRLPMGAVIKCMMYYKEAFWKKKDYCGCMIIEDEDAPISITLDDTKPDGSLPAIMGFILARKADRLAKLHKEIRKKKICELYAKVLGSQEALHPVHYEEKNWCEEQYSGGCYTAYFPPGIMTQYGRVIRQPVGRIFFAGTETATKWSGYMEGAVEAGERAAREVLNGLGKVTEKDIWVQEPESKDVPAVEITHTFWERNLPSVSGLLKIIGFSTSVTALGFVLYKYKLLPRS
Kind of data set: Inhibition of human recombinant MAO-A expressed in insect cells microsomes assessed as inhibition of 4-hydroxyquinoline formation using kynuramine as substrate incubated for 20 mins by fluorescence spectrophotometry analysis. The method, boiled down: (§1)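 Recombinant human MAO-A and MAO-B as enzyme sources with kynuramine as non-selective substrate; product 4-hydroxyquinoline read by fluorescence spectrophotometry. Activity measured across a range of inhibitor concentrations, sigmoidal rate vs log[inhibitor] curves fitted for IC50; triplicate measurements, mean ± SD. Top concentration tested 100 µM. SI taken as IC50(MAO-A)/IC50(MAO-B).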

For data set [4], the target named is T1, Amine oxidase [flavin-containing] B. It counts as cell-based.
The species entered for the next data set is Homo sapiens. Description: Selectivity index, ratio of IC50 for human recombinant MAO-A expressed in insect cells microsomes to IC50 for human recombinant MAO-B expressed in insect cells microsomes. The method, boiled down:
as §1

With `NS(=O)(=O)c1ccc(-c2nnc(-c3ccc(Cl)c(Cl)c3)o2)cc1`, the Activity in data set [1] was 60%; in data set [2], 44%.
`NS(=O)(=O)c1cc(-c2nnc(-c3ccccc3)o2)ccc1Cl`: the IC50 was greater than 100 µM in data set [3] and 0.439 µM in data set [4]. In addition, the Ratio IC50 in the data set listed under Homo sapiens was greater than 228.
On the same counts, the results for `NS(=O)(=O)c1cccc(-c2nnc(-c3ccc(Cl)cc3)o2)c1` are greater than 100 µM, 0.21 µM and greater than 476.
As to `NS(=O)(=O)c1ccc(-c2nnc(-c3ccc(Cl)cc3)o2)cc1`, the half-inhibitory concentration (IC50) worked out at 68 µM in data set [3] and 0.048 µM in data set [4]. Moreover, the Ratio IC50 in the data set filed under Homo sapiens was 1420.
Regarding `NS(=O)(=O)c1cccc(-c2nnc(-c3ccc(F)cc3)o2)c1`, the results for the IC50 in data set [3] and in data set [4] were 34.4 µM and 0.975 µM, respectively. Also, the Ratio IC50 in the data set filed under Homo sapiens was 35.
On to `N#Cc1ccc(C(=O)NNC(=O)c2ccc(S(N)(=O)=O)cc2)cc1`, for which the IC50 in data set [3] came to 16.1 µM; in data set [4] it was 1.17 µM. Also, the Ratio IC50 in the data set listed under Homo sapiens turned out to be 14.
For `NS(=O)(=O)c1ccc(C(=O)NNC(=O)c2ccc(F)cc2)cc1`, in that order: 39.6 µM, greater than 100 µM and less than 0.4.
Consider `Cc1ccc(-c2nnc(-c3ccccc3)o2)cc1S(N)(=O)=O`, for which the IC50 was greater than 100 µM in data set [3] and 0.767 µM in data set [4]. Moreover, the Ratio IC50 in the data set listed under Homo sapiens is greater than 130.
On the same counts, the results for `NS(=O)(=O)c1ccc(C(=O)NNC(=O)c2ccc(Cl)c(Cl)c2)cc1` are 13.6 µM, 10.1 µM and 1.3.
Consider `NS(=O)(=O)c1ccc(C(=O)NNC(=O)c2ccc(Cl)cc2)cc1`, for which the IC50 in data set [3] turned out to be 55.9 µM; in data set [4], 11.7 µM. For the same compound, the Ratio IC50 in the data set listed under Homo sapiens turned out to be 4.8.
For `NS(=O)(=O)c1ccc(C(=O)NNC(=O)c2ccccc2)cc1`, in that order: 62.8 µM, greater than 100 µM and less than 0.6.
As for `NS(=O)(=O)c1ccc(-c2nnc(-c3ccccc3)o2)cc1`, the values for the IC50 in data set [3] and in data set [4] were 63.9 µM and 0.168 µM, respectively. Further, the Ratio IC50 in the data set filed under Homo sapiens amounted to 380.
In the case of `N#Cc1ccc(-c2nnc(-c3ccc(S(N)(=O)=O)cc3)o2)cc1`, the IC50 was determined as 24.3 µM in data set [3] and 0.318 µM in data set [4]. In the data set listed under Homo sapiens, the Ratio IC50 is 76.
For `Cc1ccc(-c2nnc(-c3cccc(S(N)(=O)=O)c3)o2)cc1`, the IC50 in data set [3] stood at 61.4 µM; in data set [4] it was 0.571 µM. The Ratio IC50 in the data set listed under Homo sapiens was 108.
On the same counts, the results for `NS(=O)(=O)c1ccc(-c2nnc(-c3ccc(F)cc3)o2)cc1` are 83.8 µM, 0.079 µM and 1060.

The IC50 is the point on the concentration scale where inhibition reaches its midpoint.

The record behind these values is ChEMBL document CHEMBL4304818, “1,3,4-Oxadiazol-2-ylbenzenesulfonamides as privileged structures for the inhibition of monoamine oxidase B” (Bioorg Med Chem Lett, 2019).
